Experimental data taken from article PMC11951139 (Journal of Agricultural and Food Chemistry, 2025).
“Also recorded” adds a separate entry of the source. Values belong to the compound of their own block, whether it stands above or below them.

What was measured:
[1] = system: DmATG8a^K48A; assay: MST binding to the DmATG8a K48A mutant; parameters: species or system Drosophila melanogaster; settings: 25 °C
In short: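 K48A point mutant of DmATG8a made by site-directed mutagenesis in pET-32a. Expressed and purified as for wild type: E. coli BL21(DE3), His-tag affinity, TEV cleavage, desalting. Binding of the test indole assessed by microscale thermophoresis with fluorescently labelled protein.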

[2] = biological target: DmATG8a (Drosophila melanogaster, UniProt Q9W2S2); assay: Microscale thermophoresis; format: binding; settings: for Kd: Kd value (binding affinity with DmATG8a), MST, fluorescently labeled DmATG8a
In short: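 Wild-type DmATG8a expressed from pET-32a in E. coli BL21(DE3), induced with 1 mM IPTG at 20 °C for 16 h. Purified by His-tag affinity, TEV tag removal and size exclusion in 20 mM Tris-HCl, 300 mM NaCl, pH 7.5. Protein labelled with RED-NHS dye. Test compounds and tryptophan run as 16-point dilutions from 0.06 to 2000 μM, 5 min in the dark, then MST on a Monolith NT.115.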

[3] = system: D. melanogaster adult flies; assay: Insecticidal activity, combined gastric poisoning and contact method; format: in vivo, Drosophila melanogaster; settings: for insecticidal activity: 500 μg/mL, adult flies, mortality after 24 h
In short: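 Adult fruit flies, about twenty 2-day-old per dish. Apple slices soaked 1 min in test solution, then placed in the Petri dish, combining ingestion and contact exposure. Triplicate per treatment, with water as negative and avermectin as positive control. Held at 24 ± 1 °C, 75 ± 5% RH, 16 h light:8 h dark. Mortality scored at 24 h by gently touching insects with a brush.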

Chain of DmATG8a (Q9W2S2 1-121): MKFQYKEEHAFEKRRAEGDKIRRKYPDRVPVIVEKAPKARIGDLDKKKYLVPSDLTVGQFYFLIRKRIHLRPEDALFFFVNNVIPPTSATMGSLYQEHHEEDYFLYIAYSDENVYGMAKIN

SMILES: Fc1ccc2cc[nH]c2c1 [6-fluoroindole]
- binding to DmATG8a^K48A [1]: no affinity; also recorded: no binding
- fold lower Kd than tryptophan ([2]; Kd of 6-fluoroindole versus Kd of tryptophan): approximately 19 fold
- Kd [2]: 3.54 µM
- insecticidal activity [3]: 100%
- LC50 ([3]; Drosophila melanogaster, 24 h): 169 µg/mL

SMILES: CC[C@H](C)[C@H]1O[C@]2(C=C[C@@H]1C)C[C@@H]1C[C@@H](C/C=C(\C)[C@@H](O[C@H]3C[C@H](OC)[C@@H](O[C@H]4C[C@H](OC)[C@@H](O)[C@H](C)O4)[C@H](C)O3)[C@@H](C)/C=C/C=C3\CO[C@@H]4[C@H](O)C(C)=C[C@@H](C(=O)O1)[C@]34O)O2 [avermectin]
- insecticidal activity [3]: 100%
- LC50 ([3]; Drosophila melanogaster, 24 h): 30.5 µg/mL
- mortality at 15 µg/mL ([3]; Drosophila melanogaster, 24 h): 33%

- Kd [2]: 67 µM
SMILES: N[C@@H](Cc1c[nH]c2ccccc12)C(=O)O [tryptophan, reference compound]
